# Activity calls are given as the source filed them. The calls are words filed in the database; no cut-off is given here.
# What was measured:
# MDA-MB-231 [1] = experiment: Cell cycle arrest in human MDA-MB-231 cells assessed as accumulation at G2 phase at 2.5 to 10 uM after 24 hrs by propidium iodide staining based flow cytometry; format: functional
# In short: (§1)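 Cells were exposed for 24 h to a range of concentrations (625 nM, 2.5 and 10 µM), with DMSO vehicle as control. They were then stained with propidium iodide and analysed by flow cytometry to obtain the percentages of cells in G0/G1, S and G2 phases.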
# [2] = Cmax in Sprague-Dawley rat at 20 mg/kg, po administered as single dose by HPLC analysis; format: ADME, organism-based; set-up: dose 20 mg/kg, route oral; settings: in vivo
# NCI-H460 [3] = experiment: Induction of apoptosis in human NCI-H460 cells assessed as reduction in Bcl2 protein expression after 48 hrs by Western blot method; format: functional, cell-based
# In short: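 Cells were treated with or without test agent, alongside a control, for 48h. They were then lysed and analysed by Western blot for Bcl-2 protein and cleaved caspase 3.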
# NCI-H460 [4] = experiment: Induction of apoptosis in human NCI-H460 cells assessed as late apoptotic cells at 10 uM after 48 hrs by annexin V-FITC/propidium iodide staining based flow cytometry (reference value: 1.29%); format: functional
# [5] = biological target: CDK3/Cyclin E (Homo sapiens) (UniProt P24864+Q00526); experiment: Inhibition of recombinant human full length C-terminal 6His-tagged CDK3/N-terminal GST-tagged Cyclin-E co-expressed in baculovirus infected sf21 cells at 1 uM relative to control
# T47D [6] = experiment: Induction of apoptosis in human T47D cells after 48 hrs by annexin V-FITC/propidium iodide staining based flow cytometry; format: functional, cell-based
# MDA-MB-231 [7] = experiment: Induction of apoptosis in human MDA-MB-231 cells assessed as live cells at 5 uM after 48 hrs by annexin V-FITC/propidium iodide staining based flow cytometry (reference value: 98.1%); format: functional
# T47D [8] = experiment: Induction of apoptosis in human T47D cells assessed as early apoptotic cells at 5 uM after 48 hrs by annexin V-FITC/propidium iodide staining based flow cytometry (reference value: 7.7%); format: functional
# HepG2 [9] = experiment: Induction of apoptosis in human HepG2 cells assessed as late apoptotic cells at 1 uM after 48 hrs by annexin V-FITC/propidium iodide staining based flow cytometry (reference value: 0.64%); format: functional
# [10] = AUC (0 to infinity) in Sprague-Dawley rat at 20 mg/kg, iv administered as single dose by HPLC analysis; format: ADME, organism-based; set-up: dose 20 mg/kg, route intravenous, time infinity; settings: in vivo
# Histone deacetylase 1 = Histone deacetylase 1 (Homo sapiens, UniProt Q13547); experiment: Potency index, ratio of vorinostat IC50 to compound IC50 for HDAC1 (unknown origin)
# Hep 3B2 [11] = experiment: Induction of apoptosis in human Hep3B cells assessed as live cells at 10 uM after 48 hrs by annexin V-FITC/propidium iodide staining based flow cytometry (reference value: 97.9%); format: functional
# [12] = Clearance in Sprague-Dawley rat at 20 mg/kg, iv administered as single dose by HPLC analysis; format: ADME, organism-based; settings: in vivo
# [13] = Clearance in Sprague-Dawley rat at 20 mg/kg, ip administered as single dose by HPLC analysis; format: ADME, organism-based; settings: in vivo
# [14] = Half life in Sprague-Dawley rat at 20 mg/kg, iv administered as single dose by HPLC analysis; format: ADME, organism-based; settings: in vivo
# [15] = biological target: Cyclin-dependent kinase 5/CDK5 activator 1 (Homo sapiens) (UniProt Q00535+Q15078); experiment: Inhibition of recombinant human full length N-terminal 6His-tagged CDK5/N-terminal GST-tagged p35 co-expressed in baculovirus infected sf21 cells at 1 uM using histone H1 substrate in presence of [gamma33P]ATP after 10 mins by scintillation counting method relative to control
# Hep 3B2 [16] = experiment: Downregulation of CDK4 protein expression in human Hep3B cells after 48 hrs by Western blot method; format: functional, cell-based
# HepG2 [17] = experiment: Induction of apoptosis in human HepG2 cells assessed as late apoptotic cells at 5 uM after 48 hrs by annexin V-FITC/propidium iodide staining based flow cytometry (reference value: 0.64%); format: functional
# NCI-H1299 = experiment: Cytotoxicity against human NCI-H1299 cells assessed as reduction in cell viability after 72 hrs by CCK8 assay; format: functional, cell-based; settings: NCI-H1299, 72 h
# Hep 3B2 [18] = experiment: Induction of apoptosis in human Hep3B cells assessed as necrotic cells at 5 uM after 48 hrs by annexin V-FITC/propidium iodide staining based flow cytometry (reference value: 4.97%); format: functional
# HepG2 [19] = experiment: Cell cycle arrest in human HepG2 cells assessed as accumulation at G0/G1 phase at 625 nM after 24 hrs by propidium iodide staining based flow cytometry; format: functional; in short: as §1
# [20] = Oral bioavailability in Sprague-Dawley rat at 20 mg/kg administered as single dose by HPLC analysis; format: ADME, organism-based; settings: in vivo
# Mus musculus = experiment: Toxicity in Balb/c mouse assessed as weight loss at 45 to 130 mg/kg, ip for 16 consecutive days; format: organism-based; settings: in vivo
# Hep 3B2 [21] = experiment: Induction of apoptosis in human Hep3B cells assessed as necrotic cells at 1 uM after 48 hrs by annexin V-FITC/propidium iodide staining based flow cytometry (reference value: 4.97%); format: functional
# A549 [22] = experiment: Induction of apoptosis in human A549 cells after 48 hrs by annexin V-FITC/propidium iodide staining based flow cytometry; format: functional, cell-based
# NCI-H460 [23] = experiment: Induction of apoptosis in human NCI-H460 cells after 48 hrs by annexin V-FITC/propidium iodide staining based flow cytometry; format: functional, cell-based
# A549 [24] = experiment: Cell cycle arrest in human A549 cells assessed as accumulation at G2 phase at 2.5 to 10 uM after 24 hrs by propidium iodide staining based flow cytometry; format: functional; in short: as §1
# Hep 3B2 [25] = experiment: Cell cycle arrest in human Hep3B cells assessed as accumulation at G0/G1 phase at 625 nM after 24 hrs by propidium iodide staining based flow cytometry; format: functional; in short: as §1
# Hep 3B2 [26] = experiment: Induction of apoptosis in human Hep3B cells assessed as late apoptotic cells at 1 uM after 48 hrs by annexin V-FITC/propidium iodide staining based flow cytometry (reference value: 5.25%); format: functional
# 4T1 = experiment: Antitumor activity against mouse Fluc-labeled 4T1 cells implanted in Balb/c mouse assessed as reduction in tumor weight at 130 mg/kg, ip administered daily for 18 days measured after 8 to 25 days; format: functional, organism-based
# In short: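 Luciferase (Fluc) reporter introduced into 4T1 cells by lentiviral transduction. Cells implanted orthotopically into mammary fat pads of female BALB/c mice aged 6–8 weeks. Once tumours averaged 100 mm3, dosing was daily by IP injection. Bioluminescence imaging was done at days 8 and 25 to reflect viable tumour cell number. Tumour weight was recorded at study end.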
# MDA-MB-231 [27] = experiment: Downregulation of CDK4 protein expression in human MDA-MB-231 cells after 48 hrs by Western blot method; format: functional, cell-based
# In short: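 Treated cells were lysed and CDK4 and cyclin D1 protein levels were assessed by Western blot.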
# T47D [28] = experiment: Induction of apoptosis in human T47D cells assessed as necrotic cells at 1 uM after 48 hrs by annexin V-FITC/propidium iodide staining based flow cytometry (reference value: 0.8%); format: functional
# T47D [29] = experiment: Induction of apoptosis in human T47D cells assessed as necrotic cells at 5 uM after 48 hrs by annexin V-FITC/propidium iodide staining based flow cytometry (reference value: 0.8%); format: functional
# T47D [30] = experiment: Induction of apoptosis in human T47D cells assessed as early apoptotic cells at 10 uM after 48 hrs by annexin V-FITC/propidium iodide staining based flow cytometry (reference value: 7.7%); format: functional
# Chain of Histone deacetylase 1 (Q13547 whole entry): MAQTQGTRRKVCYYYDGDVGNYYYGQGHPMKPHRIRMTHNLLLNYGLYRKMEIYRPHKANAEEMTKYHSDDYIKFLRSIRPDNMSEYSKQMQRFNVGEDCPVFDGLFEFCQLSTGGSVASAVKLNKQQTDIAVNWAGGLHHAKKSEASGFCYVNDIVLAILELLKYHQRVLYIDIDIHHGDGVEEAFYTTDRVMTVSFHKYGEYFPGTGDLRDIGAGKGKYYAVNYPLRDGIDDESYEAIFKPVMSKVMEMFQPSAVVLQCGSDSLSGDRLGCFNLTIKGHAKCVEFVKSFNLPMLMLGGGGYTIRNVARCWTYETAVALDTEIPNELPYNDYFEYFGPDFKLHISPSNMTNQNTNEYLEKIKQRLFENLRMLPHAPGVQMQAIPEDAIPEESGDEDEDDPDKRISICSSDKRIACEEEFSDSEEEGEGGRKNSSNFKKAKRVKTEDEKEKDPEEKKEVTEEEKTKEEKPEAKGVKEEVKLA
# Chain of CDK3/Cyclin E (Homo sapiens) (P24864 whole entry, looked up): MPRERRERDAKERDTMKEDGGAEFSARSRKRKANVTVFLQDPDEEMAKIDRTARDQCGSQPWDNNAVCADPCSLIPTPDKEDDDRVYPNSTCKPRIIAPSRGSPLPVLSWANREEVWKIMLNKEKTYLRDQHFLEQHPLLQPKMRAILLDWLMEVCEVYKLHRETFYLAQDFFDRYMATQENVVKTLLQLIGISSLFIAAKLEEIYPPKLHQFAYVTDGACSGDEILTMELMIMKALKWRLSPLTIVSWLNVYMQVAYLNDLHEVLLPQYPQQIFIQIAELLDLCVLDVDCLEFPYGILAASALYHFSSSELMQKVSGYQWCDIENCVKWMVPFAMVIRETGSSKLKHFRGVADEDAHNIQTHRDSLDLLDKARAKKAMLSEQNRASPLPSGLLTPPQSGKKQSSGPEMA
# Chain of CDK3/Cyclin E (Homo sapiens) (Q00526 whole entry, looked up): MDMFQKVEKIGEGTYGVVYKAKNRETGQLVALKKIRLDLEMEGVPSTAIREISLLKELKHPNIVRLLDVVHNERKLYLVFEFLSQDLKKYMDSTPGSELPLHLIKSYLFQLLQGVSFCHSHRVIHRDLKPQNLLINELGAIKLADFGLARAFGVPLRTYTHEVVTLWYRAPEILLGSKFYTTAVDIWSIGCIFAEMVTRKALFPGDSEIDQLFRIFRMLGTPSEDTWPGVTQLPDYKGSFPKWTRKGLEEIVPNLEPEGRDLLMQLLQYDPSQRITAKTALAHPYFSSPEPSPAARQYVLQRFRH
# Chain of Cyclin-dependent kinase 5/CDK5 activator 1 (Homo sapiens) (Q00535 whole entry): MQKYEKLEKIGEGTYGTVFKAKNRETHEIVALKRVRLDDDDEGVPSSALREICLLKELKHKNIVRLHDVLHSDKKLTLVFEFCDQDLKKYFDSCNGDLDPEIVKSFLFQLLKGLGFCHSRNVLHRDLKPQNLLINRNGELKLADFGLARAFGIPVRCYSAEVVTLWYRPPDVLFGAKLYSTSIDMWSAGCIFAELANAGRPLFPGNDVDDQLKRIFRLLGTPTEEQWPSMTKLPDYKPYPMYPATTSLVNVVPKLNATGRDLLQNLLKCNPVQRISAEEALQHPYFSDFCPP
# Chain of Cyclin-dependent kinase 5/CDK5 activator 1 (Homo sapiens) (Q15078 99-307 partner limits assumed): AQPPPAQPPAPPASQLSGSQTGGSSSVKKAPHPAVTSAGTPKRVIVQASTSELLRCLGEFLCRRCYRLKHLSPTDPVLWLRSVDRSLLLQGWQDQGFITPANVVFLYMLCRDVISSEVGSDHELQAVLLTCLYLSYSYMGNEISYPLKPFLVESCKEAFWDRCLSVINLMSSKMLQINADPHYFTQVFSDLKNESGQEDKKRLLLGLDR
smiles,measurement,setting,value
CN(C)C(=O)c1cc2cnc(Nc3ccc(NC(=O)CCCCCCC(=O)NO)cc3)nc2n1C1CCCC1,Activity,MDA-MB-231 [1],Active
same,Cmax,[2],0.137 µg/mL
same,Activity,NCI-H460 [3],Active
same,Activity,NCI-H460 [4],10.9%
same,inhibition,[5],68%
same,Activity,T47D [6],Dose-dependent effect
same,Activity,MDA-MB-231 [7],90.3%
same,Activity,T47D [8],14.1%
same,Activity,HepG2 [9],6.07%
same,AUC(0-inf),[10],6.16 µg·h/mL
same,Ratio IC50,Histone deacetylase 1,> 10
same,Activity,Hep 3B2 [11],72.8%
same,clearance,[12],4.14 L/h/kg
same,CL/F,[13],12.6 L/h/kg
same,half-life,[14],10.8 h
same,inhibition,[15],72%
same,Activity,Hep 3B2 [16],Dose-dependent effect
same,Activity,HepG2 [17],11.1%
same,IC50,NCI-H1299,1.87 µM
same,Activity,Hep 3B2 [18],2.08%
same,Activity,HepG2 [19],Active
same,bioavailability,[20],18.4%
same,Activity,Mus musculus,Non-Toxic
same,Activity,Hep 3B2 [21],3.3%
same,Activity,A549 [22],Dose-dependent effect
same,Activity,NCI-H460 [23],Dose-dependent effect
same,Activity,A549 [24],Active
same,Activity,Hep 3B2 [25],Active
same,Activity,Hep 3B2 [26],7.09%
same,Activity,4T1,Active
same,Activity,MDA-MB-231 [27],Dose-dependent effect
same,Activity,T47D [28],6.7%
same,Activity,T47D [29],0.82%
same,Activity,T47D [30],37.1%

# From ChEMBL document CHEMBL4020842, “Discovery of N1-(4-((7-Cyclopentyl-6-(dimethylcarbamoyl)-7 H-pyrrolo[2,3- d]pyrimidin-2-yl)amino)phenyl)- N8-hydroxyoctanediamide as a Novel Inhibitor Targeting Cyclin-dependent Kinase 4/9 (CDK4/9) and Histone Deacetlyase1 (HDAC1) against Malignant Cancer” (J Med Chem, 2018)
